Results gathered from unrelated publications.
Lines come from different studies, so protocols differ.
Observed: cell growth or viability

Structure (SMILES) | cell line | assay | setting | quantity | result
CCOc1ccc(C(=O)CC(SCc2ccc(Cl)cc2)C(=O)OC)cc1 (stereo not shown) | U2OS | MTT | 48 h | EC50 | 15.7 µM
O=c1[nH]cc(F)c(=O)[nH]1 | HeLa | SRB |  | GI50 | 4400 nM
CCC(=CCc1c(O)cc2c(c1O)C(=O)C[C@@H](c1ccccc1O)O2)CC | HeLa | MTT | 15 µM, 48 h | inhibition | 0.607%
CCOc1ccc(C(=O)CC(SCc2ccc(Cl)cc2)C(=O)O)cc1 (stereo not shown) | U2OS | MTT | 48 h | EC50 | 130 µM
CCC(=CCc1c(O)cc2c(c1O)C(=O)CC(c1ccc(O)cc1)O2)CC (stereo in doubt) | HeLa | MTT | 6.25 µM, 48 h | inhibition | 9.54%
Cc1cc(=O)oc2cc(OCCCCSC#N)ccc12 | HeLa | SRB |  | GI50 | 1900 nM
Cc1nc(Nc2ncc(C(=O)Nc3c(C)cccc3Cl)s2)cc(N2CC[C@H](O)C2)n1 | SU-DHL-6 | ATP luminescence | 10 µM, 72 h | inhibition | 97%
CCOc1ccc(-c2cc(C(=O)O)c(-c3ccc(Cl)cc3)o2)cc1 | U2OS | MTT | 48 h | EC50 | 48 µM
[NH2][Pt]([NH2])([Cl])[Cl] | HeLa | SRB |  | GI50 | 1900 nM
Cc1nc(NC(=O)N2CCC[C@H]2C(N)=O)sc1-c1ccnc(C(C)(C)C(F)(F)F)c1 | Detroit 562 | ATP luminescence | 5 days | EC50 | 29.4 µM
